≈ marks a conversion by molar mass, not a printed value.
Tests used:
[1] = tested on: Mycobacterium tuberculosis; assay: Antibacterial activity against Mycobacterium tuberculosis H37RvMA grown in 7H9/ADC medium measured 7 to 14 days post inoculation by broth microdilution method; type: functional
[2] = tested on: Mycobacterium tuberculosis; assay: Antibacterial activity against Mycobacterium tuberculosis H37RvMA grown in GAST/Fe medium measured 7 to 14 days post inoculation by broth microdilution method; type: functional
How it was run: (§1)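 H37RvMa grown to OD600 0.6–0.7, diluted 1:100 in GAST/Fe. Compounds two-fold serially diluted from a top concentration of 640 μM, in duplicate. Incubated at 37 °C with humidification.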

Vero = assay: Cytotoxicity against African green monkey Vero cells assessed as reduction in cell viability by MTT assay; type: cell-based; settings: Chlorocebus sabaeus
How it was run: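 MTT assay in Vero cells, samples in triplicate on one occasion. Stocks at 20 mg/mL in DMSO, diluted in complete medium as 10-fold serial dilutions over 6 concentrations. Emetine used as reference. IC50 derived by non-linear dose-response curve fitting.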

[3] = Kinetic solubility of the compound in fasted-state simulated intestinal fluid at 10 to 220 uM at pH 6.5 after 2 hrs by shake flask method; type: physicochemical; settings: read-out: Kinetic_solubility
How it was run: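 Miniaturised shake flask. 10 mM DMSO stocks spiked 1:50 into duplicate FaSSIF (pH 6.5), 2% final DMSO. Shaken 2 h at 25 °C, filtered, analysed by HPLC-DAD against calibration standards (10–220 μM).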

[4] = Lipophilicity, log P of the compound at 100 uM at pH 7.4 after 3 hrs by shake-flask method; type: physicochemical; settings: buffer
How it was run: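 Shake-flask method run in triplicate. A 10 mM stock was spiked into a 1:1 mixture of phosphate buffer (pH 7.4) and n-octanol, then shaken at 1500 rpm on an orbital shaker for 3 h at room temperature.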

[5] = Kinetic solubility of the compound in pH 7.4 solution at 10 to 220 uM after 2 hrs by shake flask method; type: physicochemical; settings: buffer, pH 7.4, 2 h, 220 µM
Liver [6] = assay: Metabolic stability in rat liver microsomes assessed as compound remaining at 0.1 uM after 30 mins by LC-MS/MS analysis; type: ADME, microsome; settings: 0.5 h
How it was run: (§2)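 Compound at 0.1 μM incubated in duplicate with mouse, rat or pooled human liver microsomes (0.4 mg/mL) at 37 °C. Run with and without 1 mM NADPH, sampled at predetermined time points.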

Plasma = assay: Fraction unbound in human plasma at 5 uM pre-incubated for 1 hr by ultra-centrifugation and LC-MS/MS method; type: ADME, cell-free
How it was run: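 Pooled human plasma spiked to 5 μM and pre-incubated 1 h at 37 °C. Duplicate aliquots ultracentrifuged 4 h at 37 °C; an unspun aliquot served as the total sample. Analyte measured by LC-MS/MS.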

Liver [7] = assay: Metabolic stability in human liver microsomes assessed as compound remaining at 0.1 uM after 30 mins by LC-MS/MS analysis; type: ADME, microsome; settings: 0.5 h; how it was run: as §2
Liver [8] = assay: Metabolic stability in mouse liver microsomes assessed as compound remaining at 0.1 uM after 30 mins by LC-MS/MS analysis; type: ADME, microsome; settings: 0.5 h; how it was run: as §2
Mus musculus [9] = assay: Apparent elimination half life in C57/BL6 mouse at 20 mg/kg, po measured up to 24 hrs post dose by LC-MS/MS analysis; type: ADME, organism-based; settings: in vivo
How it was run: (§3)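 Male mice, 3 per route, not fasted, free access to water. Oral dose given as aqueous suspension in 0.5% (w/v) hydroxypropyl methylcellulose with 0.4% (v/v) Tween 80. Blood drawn into heparinised tubes at 0.5, 1, 3, 5, 8, 12 and 24 h, kept below -15 °C, protein-precipitated with ice-cold acetonitrile. Quantified by LC-MS/MS against standards made in drug-free mouse blood.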

Mus musculus [10] = assay: Cmax in C57/BL6 mouse at 20 mg/kg, po measured up to 24 hrs post dose by LC-MS/MS analysis; type: ADME, organism-based; parameters: dose 20 mg/kg, route oral; settings: in vivo; how it was run: as §3
Mus musculus [11] = assay: Tmax in C57/BL6 mouse at 20 mg/kg, po measured up to 24 hrs post dose by LC-MS/MS analysis; type: ADME, organism-based; settings: in vivo; how it was run: as §3
Mus musculus [12] = assay: AUC (0 to infinity) in C57/BL6 mouse at 20 mg/kg, po measured up to 24 hrs post dose by LC-MS/MS analysis; type: ADME, organism-based; parameters: dose 20 mg/kg, route oral, time infinity; settings: in vivo; how it was run: as §3
Mus musculus [13] = assay: Oral bioavailability in C57/BL6 mouse at 20 mg/kg measured up to 24 hrs post dose by LC-MS/MS analysis; type: ADME, organism-based; settings: in vivo; how it was run: as §3
Mus musculus [14] = assay: Apparent elimination half life in C57/BL6 mouse at 5 mg/kg, iv measured up to 24 hrs post dose by LC-MS/MS analysis; type: ADME, organism-based; settings: in vivo
How it was run: (§4)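 Male mice, 3 animals, not fasted, given an IV bolus in 10% DMSO, 50% propylene glycol/ethanol (4:1) and 40% polyethylene glycol or water. Blood sampled into heparinised tubes at 0.17, 0.5, 1, 3, 5, 8, 12 and 24 h, stored frozen, precipitated with ice-cold acetonitrile. Measured by LC-MS/MS with internal standards against blood-matrix calibration standards.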

Mus musculus [15] = assay: Volume of distribution in C57/BL6 mouse at 5 mg/kg, iv measured up to 24 hrs post dose by LC-MS/MS analysis; type: ADME, organism-based; settings: in vivo; how it was run: as §4
Mus musculus [16] = assay: AUC (0 to infinity) in C57/BL6 mouse at 5 mg/kg, iv measured up to 24 hrs post dose by LC-MS/MS analysis; type: ADME, organism-based; parameters: dose 5 mg/kg, route intravenous, time infinity; settings: in vivo; how it was run: as §4
Liver [17] = assay: Drug metabolism in BALB mouse liver microsomes assessed as cleavage of amide bound on RHS at 10 uM after 1 hr by LC-MS/MS analysis; type: ADME, microsome
How it was run: (§5)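 Incubation at 37 °C for 1 h with shaking in 100 mM phosphate buffer pH 7.4, 1 mg/ml microsomes, 5 mM MgCl2 and 1 mM NADPH. Ice-cold acetonitrile precipitation, filtration, then LC-MS/MS. Controls: unincubated sample, and samples lacking NADPH or lacking microsomes; propranolol 10 μM as positive control. Metabolites found by comparing T60 with T0 and no-NADPH chromatograms, with product ion spectra of [M+H]+ compared against parent and synthetic standards where available.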

Liver [18] = assay: Drug metabolism in BALB mouse liver microsomes assessed as N-demethylation on LHS at 10 uM after 1 hr by LC-MS/MS analysis; type: ADME, microsome; how it was run: as §5
[19] = tested on: Mycobacterium tuberculosis; assay: Antibacterial activity against wild type Mycobacterium tuberculosis H37Rv grown in GAST/Fe medium measured on day 14 post inoculation by broth microdilution method; type: functional; settings: 336 h; how it was run: as §1
[20] = tested on: Mycobacterium tuberculosis; assay: Antibacterial activity against Mycobacterium tuberculosis H37Rv grown in middlebrook 7H9 medium measured on day 7 and 14 by MABA assay; type: functional; settings: 168 h
[21] = tested on: Mycobacterium tuberculosis; assay: Antibacterial activity against Mycobacterium tuberculosis […] SAWC1125 grown in middlebrook 7H9 medium measured on day 7 and 14 by MABA assay; type: functional; settings: 168 h
How it was run: (§6)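 Clinical M. tuberculosis strains tested by broth microdilution in 7H9 medium. On days 7 and 14, Alamar Blue added and plates reincubated 24 h at 37 °C. Colour read by eye (blue means no growth, pink means growth). MIC90 is the lowest concentration with no colour change.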

[22] = tested on: Mycobacterium tuberculosis; assay: Antibacterial activity against Mycobacterium tuberculosis […] SAWC3933 grown in middlebrook 7H9 medium measured on day 7 and 14 by MABA assay; type: functional; settings: 168 h; how it was run: as §6
[23] = tested on: Mycobacterium tuberculosis; assay: Antibacterial activity against Mycobacterium tuberculosis […] SAWC3385 grown in middlebrook 7H9 medium measured on day 7 and 14 by MABA assay; type: functional; settings: 168 h; how it was run: as §6
[24] = tested on: Mycobacterium tuberculosis; assay: Antibacterial activity against Mycobacterium tuberculosis […] SAWC3200 grown in middlebrook 7H9 medium measured on day 7 and 14 by MABA assay; type: functional; settings: 168 h; how it was run: as §6
[25] = tested on: Mycobacterium tuberculosis; assay: Antibacterial activity against Mycobacterium tuberculosis […] SAWC3388 grown in middlebrook 7H9 medium measured on day 7 and 14 by MABA assay; type: functional; settings: 168 h; how it was run: as §6
[26] = tested on: Mycobacterium tuberculosis; assay: Antibacterial activity against Mycobacterium tuberculosis […] SAWC3906 grown in middlebrook 7H9 medium measured on day 7 and 14 by MABA assay; type: functional; settings: 168 h; how it was run: as §6

| Structure (SMILES) | MIC99 [1] [µM] | MIC99 [2] [µM] | IC50 (Vero) [µM] | solubility kinetic at 2 h [3] [µM] | logD at 3 h, 100 µM [4] | Kinetic_solubility [5] [µM] | Stability (Liver [6]) [%] | Fu (Plasma) [%] | Stability (Liver [7]) [%] | Stability (Liver [8]) [%] | betat1/2(app) (Mus musculus [9]) [h] | Cmax (Mus musculus [10]) [nM] | Tmax (Mus musculus [11]) [h] | AUC (Mus musculus [12]) [µM·min] | F (Mus musculus [13]) [%] | betat1/2(app) (Mus musculus [14]) [h] | Vd (Mus musculus [15]) [L/kg] | AUC (Mus musculus [16]) [µM·min] | Drug metabolism (Liver [17]) | Drug metabolism (Liver [18]) | further results |
| --- | --- | --- | --- | --- | --- | --- | --- | --- | --- | --- | --- | --- | --- | --- | --- | --- | --- | --- | --- | --- | --- |
| CN(Cc1ccc(C(F)(F)F)cc1)c1cc(C(=O)Nc2ccccc2)ncn1 | 5 (≈ 1.93 µg/mL) | 5 (≈ 1.93 µg/mL) | 258 | 5 (≈ 1.93 µg/mL) | 5 | < 5 | 87 | 0.11 | 55 | 60 | 8.7 | 2200 | 1 | 1334 | 28 | 4.6 | 4.3 | 1224 | Metabolite_Detected | Metabolite_Detected | – |
| CN(Cc1ccc(F)cc1)c1cc(C(=O)Nc2nncs2)ncn1 | 12.5 (≈ 4.3 µg/mL) | 4.7 (≈ 1.62 µg/mL) | 21.9 | < 5 | 2 | 128 | 65 | 0.01 | 67 | 74 | 4.4 | 2580 | 1 | 1022 | 19 | 5.1 | 4.8 | 1329 | Metabolite_Detected | Metabolite_Detected | MIC99 [19]: 5 µM (≈ 1.72 µg/mL); MIC90 [20]: 2.5 µM (≈ 0.861 µg/mL); MIC90 [21]: < 0.08 µM; MIC90 [22]: 0.625 µM (≈ 0.215 µg/mL); MIC90 [23]: < 0.08 µM; MIC90 [24]: < 0.08 µM; MIC90 [25]: 0.15 µM (≈ 0.0517 µg/mL); MIC90 [26]: < 0.08 µM |

Source: ChEMBL document CHEMBL4028901, “Novel Antitubercular 6-Dialkylaminopyrimidine Carboxamides from Phenotypic Whole-Cell High Throughput Screening of a SoftFocus Library: Structure-Activity Relationship and Target Identification Studies” (J Med Chem, 2017)
